Experimental data published in ChEMBL document CHEMBL1124904, “7-Oxabicyclo[2.2.1]heptyl carboxylic acids as thromboxane A2 antagonists: aza omega-chain analogues” (J Med Chem, 1990).

Assays:
Bos taurus [1] = organism: Bos taurus; experiment: Evaluated for its specificity by inhibition of 6-keto-PGF1-alpha and PGH-2 (substrate) biosynthesis, enzyme source is Bovine Aorta; assay type: functional
Summary of the method: (§1)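 Microsomal enzyme preparations from human platelet, bovine seminal vesicles or bovine aorta, given arachidonic acid or PGH2 as substrate. Products measured: TxB2, PGE2 or 6-keto-PGF1α. IC50 reported.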

Bos taurus [2] = organism: Bos taurus; experiment: Evaluated for its specificity by inhibition of 6-keto-PGF1-alpha and arachidonic acid (substrate) biosynthesis, enzyme source is Bovine Aorta; assay type: functional; summary of the method: as §1
Bos taurus [3] = organism: Bos taurus; experiment: Evaluated for its specificity by inhibition of PGE-2 and arachidonic acid (substrate) biosynthesis, enzyme source is Bovine seminal Vesicles; assay type: functional; summary of the method: as §1
Cavia porcellus [4] = organism: Cavia porcellus; experiment: Evaluated for its potency in Guinea pig trachea (GPT) spirals in the presence of increasing concentrations; assay type: functional; conditions: Cavia porcellus, Trachea
Summary of the method: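 Guinea pig tracheal spirals contracted by U-46,619 in cumulative dose-response curves, repeated with increasing antagonist concentrations; Kb from analysis of the rightward shift.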

Cavia porcellus [5] = experiment: Evaluated for the percent inhibition of arachidonate-induced hypertension resulting in decreases in blood pressure at 60 min after dosing (0.1 mg/kg iv) in anesthetized guinea pig.; assay type: functional
Summary of the method: (§2)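 Anesthetized guinea pig dosed iv with antagonist at 0.1 mg/kg (some at 1.0 mg/kg). Arachidonic acid 0.5 mg/kg iv given as challenge 3 or 60 min later. Airway resistance, dynamic compliance and blood pressure recorded; percent inhibition of each response.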

Cavia porcellus [6] = experiment: Evaluated for the percent inhibition of arachidonate-induced air-way resistance at 3 min after dosing (0.1 mg/kg iv) in anesthetized guinea pig.; assay type: functional; summary of the method: as §2
Cavia porcellus [7] = experiment: Evaluated for the percent inhibition of arachidonate-induced air-way resistance at 60 min after dosing (0.1 mg/kg iv) in anesthetized guinea pig.; assay type: functional; summary of the method: as §2
Cavia porcellus [8] = experiment: Evaluated for the percent inhibition of arachidonate-induced dynamic compliance at 60 min after dosing (0.1 mg/kg iv) in anesthetized guinea pig.; assay type: functional; summary of the method: as §2
Cavia porcellus [9] = experiment: Evaluated for the percent inhibition of arachidonate-induced hypertension resulting in decreases in blood pressure at 3 min after dosing (0.1 mg/kg iv) in anesthetized guinea pig.; assay type: functional; summary of the method: as §2
Homo sapiens [10] = organism: Homo sapiens; experiment: Evaluated for its specificity by inhibition of PGE-2 and PGH-2 (substrate) biosynthesis, enzyme source is human platelets.; assay type: functional; summary of the method: as §1
Homo sapiens [11] = organism: Homo sapiens; experiment: Evaluated for its specificity by inhibition of PGE-2 and arachidonic acid (substrate) biosynthesis, enzyme source is human platelets.; assay type: functional; summary of the method: as §1
Homo sapiens [12] = organism: Homo sapiens; experiment: Evaluated for its specificity by inhibition of TXB2 and PGH-2 (substrate) biosynthesis, enzyme source is human platelets.; assay type: functional; summary of the method: as §1
Homo sapiens [13] = organism: Homo sapiens; experiment: Evaluated for its specificity to inhibit the aggregation of human platelets induced by U-46,619 at concentration of 5 uM; assay type: functional; conditions: read-out: I50
Summary of the method: (§3)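 Human PRP aggregation induced by U-46,619 (11,9-epoxymethano-PGH2, stable PGH2/TxA2 mimic) at 5 or 10 μM; I50 reported. Values are single determinations unless otherwise noted.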

Homo sapiens [14] = organism: Homo sapiens; experiment: Evaluated for its specificity to inhibit the aggregation of human platelets induced by ADP at concentration of 20 uM; assay type: functional; conditions: read-out: I50
Summary of the method: (§4)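 Human platelet aggregation with agonist ADP 20 μM, collagen 10 or 20 μg/mL, or epinephrine 10 μM (primary and secondary phases scored separately); I50 reported.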

Homo sapiens [15] = organism: Homo sapiens; experiment: Evaluated for its specificity to inhibit the aggregation of human platelets induced by Collagen at concentration of 10 ug/mL; assay type: functional; conditions: read-out: I50; summary of the method: as §4
Homo sapiens [16] = organism: Homo sapiens; experiment: Evaluated for its specificity to inhibit the aggregation of human platelets induced by Collagen at concentration of 20 ug/mL; assay type: functional; conditions: read-out: I50; summary of the method: as §4
Homo sapiens [17] = organism: Homo sapiens; experiment: Evaluated for its specificity to inhibit the aggregation of human platelets induced by Epinephrine(1 degree phase) at concentration of 10 uM; assay type: functional; conditions: read-out: I50; summary of the method: as §4
Homo sapiens [18] = organism: Homo sapiens; experiment: Evaluated for ability to inhibit platelet aggregation of human platelet-rich plasma (PRP) induced by 11.9-epoxymethano-PGH2.; assay type: functional; conditions: Homo sapiens, Plasma; read-out: I50; summary of the method: as §3
Homo sapiens [19] = organism: Homo sapiens; experiment: Ability to inhibit platelet aggregation of human platelet-rich plasma (PRP) induced by 800 uM of AA-IPA (arachidonic acid); assay type: functional; conditions: Homo sapiens, Plasma; read-out: I50
Summary of the method: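 Human platelet-rich plasma; aggregation triggered by arachidonic acid at 800 μM. Test acids were also checked against ADP (20 μM)-induced aggregation. I50 taken as the concentration inhibiting aggregation.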

Homo sapiens [20] = organism: Homo sapiens; experiment: Evaluated for its specificity by inhibition of TXB2 and arachidonic acid (substrate) biosynthesis, enzyme source is human platelets.; assay type: functional; conditions: read-out: I50; summary of the method: as §1
Homo sapiens [21] = organism: Homo sapiens; experiment: Evaluated for its specificity to inhibit the aggregation of human platelets induced by Epinephrine(2 degree phase) at concentration of 10 uM; assay type: functional; conditions: read-out: I50; summary of the method: as §4
Homo sapiens [22] = organism: Homo sapiens; experiment: Evaluated for its specificity to inhibit the aggregation of human platelets induced by U-46,619 at concentration of 10 uM; assay type: functional; conditions: read-out: I50; summary of the method: as §3
Rattus norvegicus = organism: Rattus norvegicus; experiment: Evaluated for its potency Rat aorta (RA) strips in the presence of increasing concentrations; assay type: functional
Summary of the method: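 Rat aortic strips contracted by U-46,619 in cumulative dose-response curves, repeated with increasing antagonist concentrations; Kb from analysis of the rightward shift.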

Thromboxane A2 receptor = target: T1, Thromboxane A2 receptor (Homo sapiens, UniProt P21731); experiment: Binding affinity was determined from the inhibition of [3H]-SQ 29,548 binding to Thromboxane A2 receptor in human platelet membranes.; assay type: cell membranes
T1 sequence (P21731 whole entry): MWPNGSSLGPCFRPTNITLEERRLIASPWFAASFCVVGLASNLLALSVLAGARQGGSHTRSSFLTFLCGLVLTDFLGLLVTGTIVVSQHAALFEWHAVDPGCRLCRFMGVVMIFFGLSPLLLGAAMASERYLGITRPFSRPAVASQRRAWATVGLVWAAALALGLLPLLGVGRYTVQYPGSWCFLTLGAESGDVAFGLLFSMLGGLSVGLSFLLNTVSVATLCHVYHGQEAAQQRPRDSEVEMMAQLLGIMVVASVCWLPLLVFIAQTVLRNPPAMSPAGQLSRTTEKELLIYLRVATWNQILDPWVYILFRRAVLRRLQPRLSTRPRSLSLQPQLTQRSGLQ
Summary of the method: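 Radioligand binding to human platelet membranes with [5,6-3H2]-SQ 29,548 as tracer; Kd derived from inhibition of specific binding.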

Cavia porcellus [23] = experiment: Evaluated for the percent inhibition of arachidonate-induced dynamic compliance at 3 min after dosing (0.1 mg/kg iv) in anesthetized guinea pig.; assay type: functional; summary of the method: as §2

In the case of `CCCCCCCC(=O)NCC(=O)NCC1C2CCC(O2)C1C/C=C/CCCC(=O)O` (single isomer, unassigned; (-)), the IC50 (Bos taurus [1]) is reported as > 1000 µM, the IC50 (Bos taurus [2]) is reported as > 1000 µM and the IC50 (Bos taurus [3]) is reported as > 1000 µM. For the same molecule, the Kb (Cavia porcellus [4]) was 0.003 µM, the Inhibition (Cavia porcellus [5]) was 90% and the Inhibition (Cavia porcellus [6]) was 96%. The Inhibition (Cavia porcellus [7]) was 23%, the Inhibition (Cavia porcellus [8]) was 22% and the Inhibition (Cavia porcellus [9]) was 195%. For the same molecule, the IC50 (Homo sapiens [10]) was > 1000 µM, the IC50 (Homo sapiens [11]) was > 1000 µM and the IC50 (Homo sapiens [12]) was > 1000 µM. The IC50 (Homo sapiens [13]) was 0.22 µM, the IC50 (Homo sapiens [14]) was > 1000 µM and the IC50 (Homo sapiens [15]) was 0.19 µM. For the same molecule, the IC50 (Homo sapiens [16]) was 0.56 µM, the IC50 (Homo sapiens [17]) was > 1000 µM and the IC50 (Homo sapiens [18]) was 0.24 µM. For the same molecule, the IC50 (Homo sapiens [19]) was 0.18 µM, the IC50 (Homo sapiens [20]) was > 1000 µM and the IC50 (Homo sapiens [21]) was 0.04 µM. It also gave an IC50 (Homo sapiens [22]) of 0.24 µM, a Kb (Rattus norvegicus) of 0.0088 µM and a Kd (Thromboxane A2 receptor) of 0.0496 µM. For the same molecule, the Inhibition (Cavia porcellus [23]) was 86%.
